# From ChEMBL document CHEMBL1777792, “Synthesis and evaluation of indole-based new scaffolds for antimicrobial activities--identification of promising candidates” (Bioorg Med Chem Lett, 2011)
# Key:
# [1] = tested on: Candida albicans; experiment: Antifungal activity against Candida albicans in yeast extract-peptone-glucose medium at 357 ug/ml after 48 hrs by disc diffusion assay; type: functional; conditions: read-out: DIZ
# In short: (§1)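 C. albicans cells at a set number were spread on YEPD agar, either plain or containing the cell-wall disruptant named in the line (SDS, Congo red or calcofluor white). Compound solution, or the reference solvent as control, was spotted onto 0.5 cm discs placed on the lawn. Plates were incubated at 30 °C and the inhibition zone diameter was measured.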
# [2] = tested on: Candida albicans; experiment: Antifungal activity against Candida albicans in yeast extract-peptone-glucose medium at 357 ug/ml after 48 hrs by disc diffusion assay in presence of 150 ug/ml of congo red; type: functional; in short: as §1
# [3] = tested on: Candida albicans; experiment: Antifungal activity against Candida albicans in yeast extract-peptone-glucose medium at 357 ug/ml after 48 hrs by disc diffusion assay in presence of 100 ug/ml of calcofluor white; type: functional; in short: as §1
# [4] = tested on: Escherichia coli; experiment: Antibacterial activity against Escherichia coli harboring ampicillin-resistance gene encoding plasmid at 357 ug/ml after 24 hrs by disc diffusion assay; type: functional; conditions: read-out: DIZ
# In short: (§2)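 Disc diffusion used an E. coli strain carrying a plasmid that encodes an ampicillin-resistance gene. Inhibition zone diameters were recorded and compared against the corresponding solvent controls.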
# [5] = tested on: Candida albicans; experiment: Antifungal activity against Candida albicans in yeast extract-peptone-glucose medium at 257 ug/ml after 48 hrs by disc diffusion assay in presence of 100 ug/ml of calcofluor white; type: functional
# In short: (§3)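 Disc diffusion on YEPD agar containing a cell-wall-disrupting agent (SDS, Congo red or calcofluor white) and spread with a set number of C. albicans cells. Compound and reference solvent spotted on 0.5 cm discs. Incubated at 30 °C, then inhibition zone diameter measured against solvent.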
# [6] = tested on: Candida albicans; experiment: Antifungal activity against Candida albicans in yeast extract-peptone-glucose medium at 257 ug/ml after 48 hrs by disc diffusion assay in presence of […]; type: functional; conditions: in the assay text read “20 ug/ml” for “150 ug/ml”
# In short: (§4)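 Tests whether compounds enhance the toxicity of rhodamine 6G, a substrate of the Cdr1p/Cdr2p drug pumps. YEPD agar containing R6G spread with C. albicans. Compound and solvent spotted on 0.5 cm discs, incubated at 30 °C, and zone diameter read relative to solvent control.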
# [7] = tested on: Candida albicans; experiment: Antifungal activity against Candida albicans in yeast extract-peptone-glucose medium at 257 ug/ml after 48 hrs by disc diffusion assay in presence of 0.01% of sodium dodecylsulphate; type: functional; conditions: read-out: DIZ; in short: as §3
# [8] = tested on: Candida albicans; experiment: Antifungal activity against Candida albicans in synthetic dextrose minimal medium after 48 hrs by ELISA based serial dilution method
# [9] = tested on: Candida albicans; experiment: Antifungal activity against Candida albicans in yeast extract-peptone-glucose medium at 257 ug/ml after 48 hrs by disc diffusion assay in presence of 150 ug/ml of congo red; type: functional; in short: as §3
# [10] = tested on: Escherichia coli; experiment: Antibacterial activity against Escherichia coli harboring ampicillin-resistance gene encoding plasmid at 257 ug/ml after 24 hrs by disc diffusion assay; type: functional; conditions: read-out: DIZ; in short: as §2
# [11] = tested on: Candida albicans; experiment: Antifungal activity against Candida albicans in yeast extract-peptone-glucose medium at 257 ug/ml after 48 hrs by disc diffusion assay; type: functional; conditions: read-out: DIZ
# In short: (§5)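 Solid-phase assay on YEPD agar spread with a set number of C. albicans cells. Compound solution and reference solvent spotted onto 0.5 cm discs. Plates incubated at 30 °C, and inhibition zone diameter measured against solvent control.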
# [12] = tested on: Candida albicans; experiment: Antifungal activity against Candida albicans in yeast extract-peptone-glucose medium at 187 ug/ml after 48 hrs by disc diffusion assay in presence of 0.01% of sodium dodecylsulphate; type: functional; conditions: read-out: DIZ; in short: as §1
# [13] = tested on: Candida albicans; experiment: Antifungal activity against Candida albicans in yeast extract-peptone-glucose medium at 187 ug/ml after 48 hrs by disc diffusion assay in presence of 100 ug/ml of calcofluor white; type: functional; in short: as §1
# [14] = tested on: Escherichia coli; experiment: Antibacterial activity against Escherichia coli harboring ampicillin-resistance gene encoding plasmid at 187 ug/ml after 24 hrs by disc diffusion assay; type: functional; conditions: read-out: DIZ; in short: as §2
# [15] = tested on: Candida albicans; experiment: Antifungal activity against Candida albicans in yeast extract-peptone-glucose medium at 187 ug/ml after 48 hrs by disc diffusion assay in presence of 150 ug/ml of congo red; type: functional; in short: as §1
# [16] = tested on: Candida albicans; experiment: Antifungal activity against Candida albicans in yeast extract-peptone-glucose medium at 187 ug/ml after 48 hrs by disc diffusion assay in presence of […]; type: functional
# In short: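 This is a C. albicans disc diffusion on YEPD agar containing rhodamine 6G, a substrate of the Cdr1p/Cdr2p ATP-dependent efflux pumps, to test for enhanced R6G toxicity. A set number of cells was spread, and 0.5 cm discs were spotted with compound solution or reference solvent. Plates were incubated at 30 °C and the zone diameter was measured.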
# [17] = tested on: Candida albicans; experiment: Antifungal activity against Candida albicans in yeast extract-peptone-glucose medium at 187 ug/ml after 48 hrs by disc diffusion assay; type: functional; conditions: read-out: DIZ; in short: as §1
# [18] = tested on: Candida albicans; experiment: Antifungal activity against Candida albicans in yeast extract-peptone-glucose medium at 600 ug/ml after 48 hrs by disc diffusion assay in presence of […]; type: functional; conditions: in the assay text read “20 ug/ml” for “150 ug/ml”; in short: as §4
# [19] = tested on: Escherichia coli; experiment: Antibacterial activity against Escherichia coli harboring ampicillin-resistance gene encoding plasmid at 600 ug/ml after 24 hrs by disc diffusion assay; type: functional; conditions: read-out: DIZ; in short: as §2
# [20] = tested on: Candida albicans; experiment: Antifungal activity against Candida albicans in yeast extract-peptone-glucose medium at 600 ug/ml after 48 hrs by disc diffusion assay in presence of 100 ug/ml of calcofluor white; type: functional; in short: as §3
# [21] = tested on: Candida albicans; experiment: Antifungal activity against Candida albicans in yeast extract-peptone-glucose medium at 600 ug/ml after 48 hrs by disc diffusion assay in presence of 0.01% of sodium dodecylsulphate; type: functional; conditions: read-out: DIZ; in short: as §3
# [22] = tested on: Candida albicans; experiment: Antifungal activity against Candida albicans in yeast extract-peptone-glucose medium at 600 ug/ml after 48 hrs by disc diffusion assay in presence of 150 ug/ml of congo red; type: functional; in short: as §3
# [23] = tested on: Candida albicans; experiment: Antifungal activity against Candida albicans in yeast extract-peptone-glucose medium at 600 ug/ml after 48 hrs by disc diffusion assay; type: functional; conditions: read-out: DIZ; in short: as §5
smiles,measurement,setting,value
O=C(C(=O)N1CCOCC1)c1cn(CCCCCCn2cc(C(=O)C(=O)N3CCOCC3)c3ccccc32)c2ccccc12,zone of inhibition at 357 µg/mL,[1],5.5 mm
same,diameter of the inhibition zone (DIZ),[2],6.5 mm
same,diameter of the inhibition zone (DIZ),[3],6.5 mm
same,zone of inhibition at 357 µg/mL,[4],7.5 mm
O=C(C(=O)N1CCCC1)c1cn(CCCn2cc(C(=O)C(=O)N3CCCC3)c3cc(Br)ccc32)c2ccc(Br)cc12,diameter of the inhibition zone (DIZ),[5],11.5 mm
same,diameter of the inhibition zone (DIZ),[6],12 mm
same,zone of inhibition at 257 µg/mL,[7],11.5 mm
same,IC50,[8],29.2 mM
same,diameter of the inhibition zone (DIZ),[9],11.5 mm
same,zone of inhibition at 257 µg/mL,[10],13.5 mm
same,zone of inhibition at 257 µg/mL,[11],11.5 mm
O=C(C(=O)N1CCCC1)c1cn(Cc2ccc(Cn3cc(C(=O)C(=O)N4CCCC4)c4ccccc43)cc2)c2ccccc12,zone of inhibition at 187 µg/mL,[12],8 mm
same,diameter of the inhibition zone (DIZ),[13],6.5 mm
same,zone of inhibition at 187 µg/mL,[14],7 mm
same,diameter of the inhibition zone (DIZ),[15],7 mm
same,diameter of the inhibition zone (DIZ),[16],7 mm
same,zone of inhibition at 187 µg/mL,[17],7.5 mm
O=C(NCc1ccccc1)C(=O)c1cn(Cc2ccc(Cn3cc(C(=O)C(=O)NCc4ccccc4)c4ccccc43)cc2)c2ccccc12,diameter of the inhibition zone (DIZ),[18],11 mm
same,zone of inhibition at 600 µg/mL,[19],9 mm
same,diameter of the inhibition zone (DIZ),[20],11.5 mm
same,zone of inhibition at 600 µg/mL,[21],12.5 mm
same,IC50,[8],0.02 mM
same,diameter of the inhibition zone (DIZ),[22],10.5 mm
same,zone of inhibition at 600 µg/mL,[23],12.5 mm
